Activity calls are given as the source filed them. The calls are words filed in the database; no cut-off is given here.
Experiments:
[1] = biological target: T1, Serine/threonine-protein kinase B-raf (Homo sapiens, UniProt P15056, V600E); experiment: Inhibition of full-length B-Raf V600E mutant in human MALME-3M cells assessed as reduction in basal ERK1/2 phosphorylation incubated for 1 hr; type: cell-based
[2] = Permeability across human Caco2 cells; type: ADME, cell-based; settings: Caco-2, read-out: permeability
Method in brief: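 Caco-2 monolayer permeability is reported as a class: low <2 × 10^-6 cm/s, medium 2–8 × 10^-6 cm/s, high >8 × 10^-6 cm/s.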

[3] = Volume of distribution in mouse at 2.5 mg/kg, iv; type: ADME, organism-based; parameters: dose 2.5 mg/kg, route intravenous; settings: in vivo
Method in brief: (§1)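 Mouse intravenous pharmacokinetics at 2.5 mg/kg. Observed clearance is reported in ml/min/kg and volume of distribution in l/kg.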

[4] = AUC in mouse at 30 mg/kg, po; type: ADME, organism-based; parameters: dose 30 mg/kg, route oral; settings: plasma
[5] = biological target: T1, Serine/threonine-protein kinase B-raf; experiment: Inhibition of full-length B-Raf V600E mutant assessed as reduction in incorporation of radiolabeled phosphate from [gamma-33P]ATP into FSBA-modified wild-type MEK.
[6] = biological target: Proto-oncogene tyrosine-protein kinase Src (Homo sapiens) (UniProt P12931); experiment: Inhibition of SRC at 1 uM
Chain of Proto-oncogene tyrosine-protein kinase Src (Homo sapiens) (P12931 2-536 limits assumed): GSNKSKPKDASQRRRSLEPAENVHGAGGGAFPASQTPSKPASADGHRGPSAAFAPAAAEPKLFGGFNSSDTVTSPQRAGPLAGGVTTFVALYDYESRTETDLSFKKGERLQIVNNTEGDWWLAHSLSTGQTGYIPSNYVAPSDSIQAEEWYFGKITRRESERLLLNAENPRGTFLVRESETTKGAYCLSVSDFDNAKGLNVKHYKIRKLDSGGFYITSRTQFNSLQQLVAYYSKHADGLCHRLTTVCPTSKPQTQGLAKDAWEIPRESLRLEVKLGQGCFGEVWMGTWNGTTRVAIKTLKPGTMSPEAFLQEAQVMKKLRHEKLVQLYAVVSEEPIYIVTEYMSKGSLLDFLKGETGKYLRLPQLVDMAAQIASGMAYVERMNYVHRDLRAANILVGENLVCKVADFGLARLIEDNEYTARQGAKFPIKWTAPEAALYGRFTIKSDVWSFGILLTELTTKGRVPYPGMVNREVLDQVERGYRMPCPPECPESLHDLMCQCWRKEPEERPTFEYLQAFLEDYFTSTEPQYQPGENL

[7] = biological target: Tyrosine-protein kinase Fgr (Homo sapiens) (UniProt P09769); experiment: Inhibition of FGR at 1 uM
Chain of Tyrosine-protein kinase Fgr (Homo sapiens) (P09769 2-529 limits assumed): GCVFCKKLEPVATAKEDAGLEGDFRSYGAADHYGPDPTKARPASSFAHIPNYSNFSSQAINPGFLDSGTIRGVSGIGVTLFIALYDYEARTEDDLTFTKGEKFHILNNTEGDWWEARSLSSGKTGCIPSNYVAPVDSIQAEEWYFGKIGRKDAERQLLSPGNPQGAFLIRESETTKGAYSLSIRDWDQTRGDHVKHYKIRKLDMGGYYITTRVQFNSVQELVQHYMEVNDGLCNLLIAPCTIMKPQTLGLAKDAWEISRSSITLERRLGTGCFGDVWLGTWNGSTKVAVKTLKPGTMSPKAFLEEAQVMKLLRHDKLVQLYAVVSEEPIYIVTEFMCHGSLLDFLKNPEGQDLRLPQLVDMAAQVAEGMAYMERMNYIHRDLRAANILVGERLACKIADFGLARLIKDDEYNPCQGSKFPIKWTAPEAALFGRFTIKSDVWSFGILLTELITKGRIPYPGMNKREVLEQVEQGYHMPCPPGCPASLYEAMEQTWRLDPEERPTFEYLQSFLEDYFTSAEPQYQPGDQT

[8] = biological target: Vascular endothelial growth factor receptor 2 (Homo sapiens) (UniProt P35968); experiment: Inhibition of KDR at 1 uM
Chain of Vascular endothelial growth factor receptor 2 (Homo sapiens) (P35968 whole entry): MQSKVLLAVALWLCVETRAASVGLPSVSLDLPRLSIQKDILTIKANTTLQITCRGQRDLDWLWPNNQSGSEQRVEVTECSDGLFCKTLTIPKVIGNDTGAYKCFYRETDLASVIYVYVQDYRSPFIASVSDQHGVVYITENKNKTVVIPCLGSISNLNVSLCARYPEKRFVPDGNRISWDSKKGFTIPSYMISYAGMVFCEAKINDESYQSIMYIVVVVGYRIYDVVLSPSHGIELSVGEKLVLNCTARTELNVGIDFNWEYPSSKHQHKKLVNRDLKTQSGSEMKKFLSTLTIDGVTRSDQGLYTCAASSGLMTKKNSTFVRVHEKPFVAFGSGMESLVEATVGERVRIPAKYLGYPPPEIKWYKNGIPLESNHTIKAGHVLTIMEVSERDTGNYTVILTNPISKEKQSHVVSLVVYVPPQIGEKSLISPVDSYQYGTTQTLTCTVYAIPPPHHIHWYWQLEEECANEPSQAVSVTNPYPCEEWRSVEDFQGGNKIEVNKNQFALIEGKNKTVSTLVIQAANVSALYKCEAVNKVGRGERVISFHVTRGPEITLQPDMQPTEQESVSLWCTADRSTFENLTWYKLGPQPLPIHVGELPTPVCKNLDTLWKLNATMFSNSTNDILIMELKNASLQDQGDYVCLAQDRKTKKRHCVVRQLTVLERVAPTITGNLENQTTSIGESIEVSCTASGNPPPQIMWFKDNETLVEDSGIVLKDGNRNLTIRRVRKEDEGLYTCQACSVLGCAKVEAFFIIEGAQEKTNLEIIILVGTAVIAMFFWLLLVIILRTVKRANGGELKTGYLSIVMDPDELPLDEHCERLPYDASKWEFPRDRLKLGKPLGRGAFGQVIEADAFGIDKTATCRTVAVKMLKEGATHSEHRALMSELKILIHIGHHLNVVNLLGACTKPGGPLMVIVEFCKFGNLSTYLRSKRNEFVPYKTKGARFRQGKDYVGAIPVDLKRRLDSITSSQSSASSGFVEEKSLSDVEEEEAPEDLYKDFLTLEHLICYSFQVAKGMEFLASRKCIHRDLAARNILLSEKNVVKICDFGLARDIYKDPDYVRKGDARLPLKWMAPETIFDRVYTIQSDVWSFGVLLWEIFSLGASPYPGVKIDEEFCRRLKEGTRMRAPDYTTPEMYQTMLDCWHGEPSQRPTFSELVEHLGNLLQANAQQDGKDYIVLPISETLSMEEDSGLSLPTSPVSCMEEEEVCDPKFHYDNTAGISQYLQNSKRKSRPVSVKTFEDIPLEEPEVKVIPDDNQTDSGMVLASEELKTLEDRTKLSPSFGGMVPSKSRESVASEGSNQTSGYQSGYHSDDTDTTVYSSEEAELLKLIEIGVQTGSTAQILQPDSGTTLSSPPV

[9] = biological target: Tyrosine-protein kinase Lck (Homo sapiens) (UniProt P06239); experiment: Inhibition of LCK at 1 uM
Chain of Tyrosine-protein kinase Lck (Homo sapiens) (P06239 2-509 limits assumed): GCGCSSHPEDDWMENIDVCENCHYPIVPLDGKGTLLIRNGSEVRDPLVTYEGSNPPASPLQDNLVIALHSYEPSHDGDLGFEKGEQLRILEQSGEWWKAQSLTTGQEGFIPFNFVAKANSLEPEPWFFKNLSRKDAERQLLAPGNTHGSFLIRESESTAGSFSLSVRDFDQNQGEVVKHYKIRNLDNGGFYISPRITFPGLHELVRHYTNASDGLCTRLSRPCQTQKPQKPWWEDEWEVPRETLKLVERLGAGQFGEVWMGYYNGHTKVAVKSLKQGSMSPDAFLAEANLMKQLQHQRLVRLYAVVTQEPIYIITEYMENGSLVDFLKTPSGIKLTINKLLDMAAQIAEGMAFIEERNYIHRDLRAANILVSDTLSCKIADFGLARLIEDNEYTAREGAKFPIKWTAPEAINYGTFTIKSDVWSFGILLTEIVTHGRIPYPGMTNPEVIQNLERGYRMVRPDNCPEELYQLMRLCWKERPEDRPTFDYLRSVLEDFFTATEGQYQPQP

[10] = biological target: Tyrosine-protein kinase ABL1 (Homo sapiens) (UniProt P00519); experiment: Inhibition of ABL at 1 uM
Chain of Tyrosine-protein kinase ABL1 (Homo sapiens) (P00519 whole entry): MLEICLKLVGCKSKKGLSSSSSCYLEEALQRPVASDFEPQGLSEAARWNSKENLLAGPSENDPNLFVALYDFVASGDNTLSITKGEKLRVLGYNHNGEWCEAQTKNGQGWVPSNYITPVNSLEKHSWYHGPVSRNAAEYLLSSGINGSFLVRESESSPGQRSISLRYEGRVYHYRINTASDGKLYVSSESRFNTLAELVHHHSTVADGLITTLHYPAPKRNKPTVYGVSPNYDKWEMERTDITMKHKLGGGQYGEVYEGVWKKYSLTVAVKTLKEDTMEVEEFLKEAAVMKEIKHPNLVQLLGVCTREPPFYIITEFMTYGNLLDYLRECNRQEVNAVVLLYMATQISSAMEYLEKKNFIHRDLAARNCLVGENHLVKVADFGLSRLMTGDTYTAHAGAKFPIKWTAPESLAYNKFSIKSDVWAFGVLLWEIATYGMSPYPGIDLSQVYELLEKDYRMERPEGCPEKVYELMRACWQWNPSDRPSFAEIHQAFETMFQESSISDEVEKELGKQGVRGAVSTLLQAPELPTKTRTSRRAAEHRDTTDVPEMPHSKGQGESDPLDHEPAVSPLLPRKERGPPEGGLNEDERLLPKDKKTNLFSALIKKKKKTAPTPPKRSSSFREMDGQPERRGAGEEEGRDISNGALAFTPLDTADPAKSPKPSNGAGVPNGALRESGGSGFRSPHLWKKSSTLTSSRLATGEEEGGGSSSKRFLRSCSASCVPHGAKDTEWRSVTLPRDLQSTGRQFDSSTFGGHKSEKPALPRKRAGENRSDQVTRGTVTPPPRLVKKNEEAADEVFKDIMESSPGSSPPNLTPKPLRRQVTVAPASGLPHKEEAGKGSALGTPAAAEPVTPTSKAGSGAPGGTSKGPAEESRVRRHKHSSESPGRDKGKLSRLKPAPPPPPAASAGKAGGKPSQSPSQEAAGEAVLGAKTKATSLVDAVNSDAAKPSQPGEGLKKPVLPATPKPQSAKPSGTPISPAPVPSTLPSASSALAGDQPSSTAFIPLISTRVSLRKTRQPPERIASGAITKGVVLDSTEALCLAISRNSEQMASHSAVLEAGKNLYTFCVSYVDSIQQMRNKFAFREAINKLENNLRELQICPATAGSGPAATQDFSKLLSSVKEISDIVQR

[11] = biological target: RAF proto-oncogene serine/threonine-protein kinase (Homo sapiens) (UniProt P04049); experiment: Inhibition of human C-raf at 1 uM in presence of ATP at level equals to ~ Km of ATP
[12] = Antitumor activity against B-Raf V600E mutant expressing human LOX cells xenografted in mouse assessed as tumor growth inhibition at 30 mg/kg, QD from day 1 to day 4 measured on day 11; type: functional; settings: read-out: TGI
Method in brief: (§2)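 Nude mice bearing established LOX (B-Raf V600E) xenografts were dosed at 30 mg/kg once daily on days 1–4, with vehicle controls at 10 ml/kg. Tumor volume was measured on days 1, 3, 5, 8 and 11.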

[13] = Antitumor activity against B-Raf V600E mutant expressing human LOX cells xenografted in mouse assessed as tumor growth inhibition at 30 mg/kg, QD from day 1 to day 4 measured on day 8; type: functional; settings: read-out: TGI; method in brief: as §2
[14] = biological target: LIM domain kinase 1 (Homo sapiens) (UniProt P53667); experiment: Inhibition of human LIMK1 at 1 uM in presence of ATP at level equals to ~ Km of ATP
[15] = Clearance in mouse at 2.5 mg/kg, iv; type: ADME, organism-based; parameters: dose 2.5 mg/kg, route intravenous; settings: in vivo; method in brief: as §1
[16] = Antitumor activity against B-Raf V600E mutant expressing human LOX cells xenografted in mouse assessed as tumor growth inhibition at 30 mg/kg, QD from day 1 to day 4 measured on day 5; type: functional; settings: read-out: TGI; method in brief: as §2
[17] = Oral bioavailability in mouse at 30 mg/kg; type: ADME, organism-based; settings: in vivo
[18] = biological target: Serine/threonine-protein kinase B-raf (Homo sapiens) (UniProt P15056); experiment: Inhibition of human B-raf at 1 uM in presence of ATP at level equals to ~ Km of ATP

T1 sequence (P15056 2-766 V600E limits assumed): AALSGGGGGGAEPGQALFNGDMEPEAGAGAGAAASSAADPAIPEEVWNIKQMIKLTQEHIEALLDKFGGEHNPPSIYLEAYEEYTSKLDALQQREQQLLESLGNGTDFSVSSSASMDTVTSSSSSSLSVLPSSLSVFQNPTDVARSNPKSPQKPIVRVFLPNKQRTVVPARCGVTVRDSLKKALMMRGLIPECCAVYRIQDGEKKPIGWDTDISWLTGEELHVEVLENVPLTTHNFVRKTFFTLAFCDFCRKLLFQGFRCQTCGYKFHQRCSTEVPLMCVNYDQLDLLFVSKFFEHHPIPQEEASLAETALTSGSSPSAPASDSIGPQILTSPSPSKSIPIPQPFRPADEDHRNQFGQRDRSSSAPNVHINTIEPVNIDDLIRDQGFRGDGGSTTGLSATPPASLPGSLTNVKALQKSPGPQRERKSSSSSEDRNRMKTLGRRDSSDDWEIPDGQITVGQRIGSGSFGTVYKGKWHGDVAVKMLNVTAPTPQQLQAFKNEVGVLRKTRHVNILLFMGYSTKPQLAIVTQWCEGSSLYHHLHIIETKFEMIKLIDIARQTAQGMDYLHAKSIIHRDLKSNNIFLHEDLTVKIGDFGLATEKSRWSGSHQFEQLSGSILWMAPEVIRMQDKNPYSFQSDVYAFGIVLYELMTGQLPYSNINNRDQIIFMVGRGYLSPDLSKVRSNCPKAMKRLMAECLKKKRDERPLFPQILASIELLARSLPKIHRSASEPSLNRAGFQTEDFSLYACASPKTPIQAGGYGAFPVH

In the case of `CCCS(=O)(=O)Nc1ccc(F)c(-c2cc3cnc(NCCCO)nc3n(C)c2=O)c1F`, the IC50 [1] is reported as 41 nM, the Papp [2] is reported as greater than 8 ×10⁻⁶ cm/s and the Vd [3] is reported as 20 L/kg. For the same compound, the AUC [4] was 20 µM·h.

In the case of `CCCS(=O)(=O)Nc1ccc(F)c(-c2ccc3cc(N)ncc3c2)c1F`, the IC50 [5] is reported as 549 nM.

Compound `CCCS(=O)(=O)Nc1ccc(F)c(-c2cc3cnc(Nc4cnn(C)c4)nc3n(C)c2=O)c1F` has an IC50 [1] of 1 nM, an inhibition [6] greater than 90% and an inhibition [7] greater than 90%. The inhibition [8] was greater than 90%, the inhibition [9] was greater than 90% and the IC50 [5] was 0.4 nM. For the same compound, the inhibition [10] was greater than 90%.

With `CCCS(=O)(=O)Nc1ccc(F)c(-c2cc3cnc(NCC4CC4)nc3n(C)c2=O)c1F` the IC50 [1] was 27 nM, the Papp [2] was greater than 8 ×10⁻⁶ cm/s and the inhibition [11] was “Active”. It also gave a Vd [3] of 0.46 L/kg, an AUC [4] of 133 µM·h and an IC50 [5] of 3 nM. The inhibition in vivo at 30 mg/kg [12] was 97%, the inhibition in vivo at 30 mg/kg [13] was 96% and the inhibition [14] was greater than 80%. It also gave a clearance [15] of 3 mL/min/kg, an inhibition in vivo at 30 mg/kg [16] of 74% and a bioavailability [17] of 33%. The inhibition [18] was “Active”.

`CCCS(=O)(=O)Nc1ccc(F)c(-c2cc3cnccc3c(=O)n2C)c1F` gave an IC50 [1] of 445 nM and an IC50 [5] of 71 nM.

With `CCCS(=O)(=O)Nc1ccc(F)c(-c2cc3cnc(NCCO)nc3n(C)c2=O)c1F` the IC50 [1] was 31 nM, the Papp [2] was greater than 8 ×10⁻⁶ cm/s and the Vd [3] was 1 L/kg. The AUC [4] was 1 µM·h, the IC50 [5] was 6 nM and the clearance [15] was 74 mL/min/kg. The bioavailability [17] was 18%.

For `CCCS(=O)(=O)Nc1ccc(F)c(-c2cc3cnc(Nc4ccccc4)nc3n(C)c2=O)c1F`, the IC50 [1] was 5 nM, the inhibition [6] was greater than 90% and the inhibition [7] was greater than 90%. The inhibition [8] was greater than 90%, the inhibition [9] was greater than 90% and the IC50 [5] was 0.5 nM. It also gave an inhibition [10] greater than 90%.

With `CCCS(=O)(=O)Nc1ccc(F)c(-c2cc3cnc(Nc4cccnc4)nc3n(C)c2=O)c1F` the IC50 [1] was 3 nM, the inhibition [6] was greater than 90% and the inhibition [7] was greater than 90%. The inhibition [8] was greater than 90%, the inhibition [9] was greater than 90% and the IC50 [5] was 0.5 nM. For the same compound, the inhibition [10] was greater than 90%.

In the case of `CCCS(=O)(=O)Nc1ccc(F)c(-c2cc3ccncc3[nH]2)c1F`, the IC50 [5] is reported as greater than 10000 nM.

For `CCCS(=O)(=O)Nc1ccc(C)c(-c2ccc3nc(N)ncc3c2)c1`, the IC50 [1] was greater than 10000 nM and the IC50 [5] was 128 nM.

`CCCS(=O)(=O)Nc1ccc(F)c(-c2ccc3ccncc3c2)c1F` gave an IC50 [5] of 340 nM.

In the case of `CCCS(=O)(=O)Nc1ccc(F)c(-c2ccc3nc(N)ncc3c2)c1`, the IC50 [5] is reported as greater than 10000 nM.

For `CCCS(=O)(=O)Nc1ccc(F)c(-c2cc3cnc(NC)nc3n(C)c2=O)c1F`, the IC50 [1] was 45 nM and the IC50 [5] was 9 nM.

With `CCCS(=O)(=O)Nc1ccc(F)c(-c2cc3cncc(Br)c3cn2)c1F` the IC50 [1] was 469 nM and the IC50 [5] was 72 nM.

Compound `CCCS(=O)(=O)Nc1ccc(F)c(-c2ccc3ccncc3n2)c1F` has an IC50 [5] of 3610 nM.

Compound `CCCS(=O)(=O)Nc1ccc(F)c(-c2ccc3nc(N)ncc3c2)c1F` has an IC50 [1] of 682 nM and an IC50 [5] of 140 nM.

Compound `CCCS(=O)(=O)Nc1ccc(F)c(-c2cc3cnccc3cn2)c1F` has an IC50 [1] of 703 nM and an IC50 [5] of 241 nM.

For `CCCS(=O)(=O)Nc1ccc(F)c(-c2cc3cnc(NC4CCOCC4)nc3n(C)c2=O)c1F`, the IC50 [1] was 73 nM and the IC50 [5] was 15 nM.

In the case of `CCCS(=O)(=O)Nc1ccc(F)c(-c2cc3cnc(N)nc3n(C)c2=O)c1F`, the IC50 [1] is reported as 93 nM and the IC50 [5] is reported as 10 nM.

Work on `CCCS(=O)(=O)Nc1ccc(F)c(-c2cc3cnccc3n(CCc3ccccc3)c2=O)c1F` yielded an IC50 [1] of 1160 nM and an IC50 [5] of 13 nM.
